Source: PubChem BioAssay (several laboratories)
Cardiac RTF inh – cardiac RTF calcium desensitization | P19429+P45379 | inhibition, % at 7.15 µM | IANBD-labeled cardiac RTF, Ca2+ fluorescence | 0.12% of 340,000 active;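 active = inhibition above the mean inhibition of all tested compounds plus 3 SD, cut at about 17% in these data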;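 note: assay run at fixed EC70 calcium of 1.6 mM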
ARNT TACC3 PPI – ARNT/TACC3 interaction disruption | Q9Y6A5 | AlphaScreen His-ARNT PAS-B/GST-TACC3 binding, luminescence; TACC3 fragment carries E629A point mutation | inhibition, % at 9.99 µM | 0.66% of 390,000 active;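 active = mean inhibition of replicates at least 50% and at least half of replicates each reaching 50%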;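 note: 0% = complete ARNT plus TACC3 wells and 100% = ARNT alone without TACC3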
Mot1-301 SUMO – blocks SUMOylation pathway, rescuing yeast Mot1-301 growth; S. cerevisiae Mot1-301 growth rescue, ATP luminescence, 38.5C; percent above DMSO median, 100 means doubled; growth rescue, % at 18.8 µM; 1% of 320,000 active; AID 2716;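 active = every valid replicate shows activation above 250% relative to neutral control wells; inactive = the rest, any valid replicate at or below 250%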;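 note: OY570 slx delta 5 strain wells were the positive control but not used for scaling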
Efflux pump inh – antifungal efflux pump inhibition, Nile Red retention; S. cerevisiae Candida pump triplex; inhibition, % at 10 µM; 0.44% of 330,000 active; AID 485275;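 active = plate passing quality check with inhibition over a set limit, or well fluorescence over plate mean plus 4 SD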;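 note: Nile Red retained in pooled yeast measured as flow cytometry median fluorescence; 0% = buffer negative control and 100% = Enniatin B positive control; higher means more Nile Red kept so more efflux inhibition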
cardiac RTF act – cardiac RTF calcium sensitization. IANBD-labeled TnC RTF fluorescence at EC20 calcium; 0% EC20 calcium, 100% full calcium. activation, % at 7.2 µM. 0.24% of 340,000 active;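 active = activation above the mean over all tested compounds plus 3 SD, cut at about 30% in these data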;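 note: rise in fluorescence read as greater calcium sensitivity of cardiac thin filaments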
UCH37 inh – human UCH37 deubiquitinating enzyme inhibition; inhibition, % (no concentration beside the values); 0.33% of 330,000 active; AID 588478; Q9Y5K5; purified proteasome/UCH37, Ub-AMC cleavage fluorescence;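 active = mean inhibition over replicate wells above about 20%, limit read from the data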;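 note: 0% = compound-free wells with enzyme and 100% = wells lacking proteasome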
Target sequence (Q9Y5K5 whole entry, looked up): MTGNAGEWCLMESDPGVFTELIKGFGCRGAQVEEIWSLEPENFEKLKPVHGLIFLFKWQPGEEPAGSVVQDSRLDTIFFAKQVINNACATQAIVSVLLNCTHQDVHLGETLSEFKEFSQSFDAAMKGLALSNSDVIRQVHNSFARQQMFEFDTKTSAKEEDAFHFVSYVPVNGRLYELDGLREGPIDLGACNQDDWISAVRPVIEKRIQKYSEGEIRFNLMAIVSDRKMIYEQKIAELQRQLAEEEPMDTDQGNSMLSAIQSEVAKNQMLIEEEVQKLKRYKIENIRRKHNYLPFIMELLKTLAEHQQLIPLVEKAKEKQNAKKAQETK
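Material: Human UCH37 enzyme supplied as purified proteasome complex | Schedule: 30 min preincubation with enzyme, 25 min cleavage at room temperature | Detection: AMC fluorescence 355/460 nm | Measure: % inhibition of Ub-AMC cleavage fluorescence | Controls: Wells without proteasome as full block, compound-free enzyme plus substrate as uninhibited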
Starred values were filed as active, the others as inactive; i = inactive; / = no result shown; ! = not active in a repeat. Only some compounds are listed: those with a hit (about 2.1% of all), similar ones and a draw of the others.

SMILES | Cardiac RTF inh | ARNT TACC3 PPI | Mot1-301 SUMO | Efflux pump inh | cardiac RTF act | UCH37 inh
O=C(N/N=C/c1c(O)n(-c2ccccc2)c(=O)[nH]c1=O)c1ccncc1 | -23.7 | 71.5* | -26.9 | 0.1 | 11.2 | -27.6
CCC(CO)NC(=O)C1C=C2c3cccc4[nH]cc(c34)CC2N(C)C1 (stereo not given) | -28.8 | 10.8 | 20.4 | 0.0 | 15.7 | -89.1
Cc1ccc(C[n+]2c(-c3ccc(C)cc3)cc(-c3ccc(C)cc3)cc2-c2ccc(C)cc2)cc1 | -2.0 | 14.3 | 280.2* | 2.1 | -6.1 | -19.9
O=C(O)C(O)(c1ccccc1)C1CCCCC1 (stereo not given) | -14.9 | -7.9 | -14.9 | -0.1 | -0.7 | 1.2
COC(=O)c1c(N)n(Cc2ccc(OC)cc2)c2nc3ccccc3nc12 | -12.9 | 14.8* | 538.1 | 0.1 | 2.2 | -372.6
COc1ccc(CCn2c(O)c(/C=N/NC(=O)c3ccncc3)c(=O)[nH]c2=O)cc1OC | 2.0 | 76.2* | -10.8 | 0.0 | 7.1 | -19.2
COC(=O)[C@H]1[C@H](CO)[C@H]2Cn3c(ccc(-c4ccccc4F)c3=O)[C@@H]1N2Cc1ccccc1 | / | 2.6 | / | / | / | /
COc1ccc(N/N=C/c2c(O)n(-c3cccc(C)c3)c(=O)[nH]c2=O)cc1 | -6.5 | 35.8 | 216.3 | 0.1 | 1.0 | 2.8
O=C(NN=C1CN2CCC1CC2)c1cc2ccccc2cc1O | / | / | / | / | / | -0.5
O=c1c2ccccc2nc(-c2ccccc2)n1-n1cccc1 | -16.2 | 1.4 | 1.1 | 0.0 | -1.6 | 23.7*
NC(=NN=Cc1ccc(-c2ccc(O)c(C(=O)O)c2)o1)N[N+](=O)[O-] | / | / | / | / | / | 21.9*
C=CCN1C(=O)/C(=C\c2ccc(N3CCOCC3)o2)C(=O)NC1=S | -41.2 | 8.5 | 5.5 | 0.1 | 48.8* | 17.1
CCOc1cc(C=C2C(=O)NC(=O)NC2=O)ccc1OS(=O)(=O)c1ccccc1 | -6.8 | 3.0 | 2.0 | -0.1 | -9.2 | 20.3*
O=C(N/N=C\C1C(=O)NC(=S)N(c2ccccc2)C1=O)c1ccc(O)cc1 (stereo not given) | 0.9 | 71.9* | -13.9 | 0.1 | -2.7 | /
CN1CC[C@@]2(C)c3cc(O)ccc3N(C)C2O1 (stereo not given in full) | -10.6 | 30.4* | 0.7 | -0.1 | 2.0 | -2.0
CCN(CC)c1ccc(/C=N/c2sc3c(c2C#N)C2CCN3CC2)c(O)c1 | -175.1 | -1.0 | -8.6 | 0.3 | 146.4* | /
O=C1NC(=O)N(CCNc2ncc(C(F)(F)F)cc2Cl)C(=O)C1C=NOCc1c(F)cccc1Cl (stereo not given) | / | / | / | / | / | -2.6
CC(=O)NC1=C(N2CC2C)C(=O)C(NC(C)=O)=C(N2CC2C)C1=O (stereo not given) | 1.7 | 8.8* | / | / | -2.0 | 8.0
CC(C)C[C@H]1C(=O)N2CCC[C@H]2[C@]2(O)O[C@](NC(=O)[C@@H]3C=C4c5cccc6[nH]cc(c56)C[C@H]4N(C)C3)(C(C)C)C(=O)N12 | -90.4 | / | 270.7 | 0.2 | 66.8* | -11.1
COc1ccc(OC)c(N2C(=O)/C(=C/c3ccco3)C(=O)NC2=S)c1 | / | / | -13.4 | 0.2 | / | 51.8*
OCCNc1c2c(nc3ccccc13)CCCC2 | -5.7 | -2.5 | -22.2 | 0.1 | 0.6 | 8.9
OCCN(CC#CC(O)(c1ccccc1)C1CCCC1)CCO (stereo not given) | -25.5 | -13.5 | 140.4 | 0.0 | -0.9 | 32.3*
O=C(N/N=C/c1c(O)n(Cc2ccc(F)cc2)c(=O)[nH]c1=O)c1ccccc1 | -4.5 | 49.8* | -12.4 | 0.0 | 0.8 | -174.1
C=CCn1c(O)c(/C=N/NC(=O)c2ccncc2)c(=O)[nH]c1=O | -2.3 | 77.8* | -19.8 | 0.1 | -2.5 | -16.6
COc1c(Cl)cc(Cl)cc1C(=O)Nc1ccc(CN2CCOCC2)cc1 | 1.0 | -4.8 | 356.2* | 0.1 | -4.7 | 2.1
SMILES | Cardiac RTF inh | ARNT TACC3 PPI | Mot1-301 SUMO | Efflux pump inh | cardiac RTF act | UCH37 inh
CCOC(=O)c1c(N)n(Cc2ccc(OC)cc2)c2nc3ccccc3nc12 | / | / | / | / | / | -169.8
CN1C(=O)/C(=C/c2ccc(N3CCCCCC3)o2)C(=O)NC1=S | -37.3 | 2.4 | 38.1 | 0.2 | 86.5* | 17.6
CC(C)CC12CN3CCN(CC(C3)C1=NO)C2 | / | / | / | / | / | 4.5
COc1ccc(OC)c(C=NOC(=O)Nc2ccc(Cl)cc2)c1 | / | / | / | / | / | -29.0
O=C(O)[C@H]1[C@H](CO)[C@H]2Cn3c(ccc(-c4ccccc4)c3=O)[C@@H]1N2C(=O)C1CCCCC1 | / | -10.8 | / | / | / | /
Cc1ccccc1-n1c(O)c(/C=N/NC(=O)c2ccccc2O)c(=O)[nH]c1=S | 7.9 | 57.1* | 386.9 | 0.1 | 1.4 | -5.4
CNc1ccc2nc3ccccc3[n+](C)c2c1 | -1.3 | 67.5* | -32.7 | 6.0* | 0.9 | /
COCCNC(=O)c1c(NC(=O)c2ccc(Br)o2)n(Cc2ccccc2)c2nc3ccccc3nc12 | -4.3 | -6.9 | 829.5* | -13.3 | -10.6 | -67.5
C[C@H]1CCC[C@@H](O)CCCC=Cc2cc(O)cc(O)c2C(=O)O1 | / | / | / | / | / | -0.1
O=[N+]([O-])C=C1NCCN1Cc1ccc(Cl)nc1 | / | / | / | / | / | 4.7
COc1ccc(C=NN=C(N)N)cc1 | / | / | / | / | / | 1.9
N#Cc1c(N=Cc2ccc(O)cc2O)sc2c1C1CCN2CC1 | / | / | / | / | / | 5.9
CC(C)CC(=NO)c1cn(C)c2ccccc12 | / | / | / | / | / | 3.9
CNC(=O)ON=Cc1nn(C(=O)C(C)(C)C)cc1Br | / | / | / | / | / | 2.6
Cc1[nH]c2ccccc2c1C=NO | / | / | / | / | / | 0.8
FC(F)(F)C(=NP(=S)(N1CCOCC1)N1CCOCC1)N1CCOCC1 | / | / | / | / | / | -1.8
CC(=O)OC1CCC2(C=NO)C(=CCC3C4CCC(=O)C4(C)CCC32)C1 (stereo not given) | / | / | / | / | / | 0.7
O=[N+]([O-])c1cccc(CN2CC=C(c3ccc(F)cc3)CC2)c1 | -5.8 | 26.1 | 17.8 | 0.1 | -3.0 | 4.0
CCN1C(=O)C(=Cc2ccc(N3CCOCC3)o2)C(=O)N(CC)C1=S | -32.4 | -4.7 | -37.5 | 0.2 | 33.1* | 6.8
Cc1ccc(-n2c(O)c(/C=N/Nc3ccccc3)c(=O)[nH]c2=O)cc1C | / | / | 310.3* | 0.0 | / | 3.6
O=[N+]([O-])c1ccc(N2CCCC2)cc1NN=C1CN2CCC1CC2 | / | / | / | / | / | 21.6*
